In ChEMBL document CHEMBL4431328, “Development of a Single-Chain Peptide Agonist of the Relaxin-3 Receptor Using Hydrocarbon Stapling” (J Med Chem, 2016):
Active and inactive are the calls of the source. The calls are words filed in the database; no cut-off is given here. Where a SMILES comes first, the peptide text is derived from it. Bridges are numbered along the chain shown (N, C = ends). [ ]: non-standard residue; d: D form. S5 = C=CCCC[C@](C)(N)C(=O)O

Assays:
Rattus norvegicus [1] = test: Induction of food intake in satiated Sprague-Dawley rat at 1 nmol, icv during early light phase measured after 1 hr post dose; type: functional, organism-based
[2] = target: T1, Relaxin receptor 1 (Homo sapiens) (UniProt Q9HBX9); test: Agonist activity at RXFP1 receptor (unknown origin) expressed in HEK-293T cells cotransfected with beta-galactosidase assessed as cAMP activation at 10 uM by beta-galactosidase reporter gene assay; type: functional, cell-based
T1 sequence (whole entry): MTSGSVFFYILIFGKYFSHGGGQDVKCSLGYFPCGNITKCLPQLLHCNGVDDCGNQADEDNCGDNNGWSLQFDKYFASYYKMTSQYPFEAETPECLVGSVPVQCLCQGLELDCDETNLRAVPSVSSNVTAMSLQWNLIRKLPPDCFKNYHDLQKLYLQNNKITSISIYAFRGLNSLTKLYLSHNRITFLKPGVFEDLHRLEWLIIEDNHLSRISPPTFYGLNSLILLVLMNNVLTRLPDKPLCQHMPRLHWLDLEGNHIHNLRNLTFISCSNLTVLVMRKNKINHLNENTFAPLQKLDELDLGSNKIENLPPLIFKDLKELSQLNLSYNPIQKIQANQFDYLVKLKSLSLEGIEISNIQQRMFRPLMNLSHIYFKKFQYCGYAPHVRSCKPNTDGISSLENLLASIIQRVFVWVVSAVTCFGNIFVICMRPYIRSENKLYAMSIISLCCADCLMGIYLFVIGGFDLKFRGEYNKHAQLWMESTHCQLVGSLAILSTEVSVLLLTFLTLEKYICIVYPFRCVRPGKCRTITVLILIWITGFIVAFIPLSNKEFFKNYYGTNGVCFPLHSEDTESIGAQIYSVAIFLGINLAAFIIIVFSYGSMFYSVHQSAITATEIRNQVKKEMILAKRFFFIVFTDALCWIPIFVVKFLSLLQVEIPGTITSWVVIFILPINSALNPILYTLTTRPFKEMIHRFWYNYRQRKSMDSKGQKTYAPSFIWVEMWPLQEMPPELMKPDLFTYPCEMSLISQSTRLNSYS
In short: (§1)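 Tested for RXFP1 activation at concentrations up to 10 µM, alongside the […] as a reference.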

[3] = target: T1, Relaxin receptor 1 (Homo sapiens); test: (§2) Agonist activity at RXFP1 receptor (unknown origin) expressed in HEK-293T cells cotransfected with beta-galactosidase assessed as cAMP activation by beta-galactosidase reporter gene assay; type: functional, cell-based; in short: as §1
Relaxin-3 receptor 1 [4] = target: T2, Relaxin-3 receptor 1 (Homo sapiens, UniProt Q9NSD7); test: Agonist activity at human RXFP3 receptor expressed in CHOK1 cells assessed as ERK1/2 phosphorylation incubated for 5 mins by alphascreen surefire assay; type: cell-based
T2 sequence (Q9NSD7 whole entry): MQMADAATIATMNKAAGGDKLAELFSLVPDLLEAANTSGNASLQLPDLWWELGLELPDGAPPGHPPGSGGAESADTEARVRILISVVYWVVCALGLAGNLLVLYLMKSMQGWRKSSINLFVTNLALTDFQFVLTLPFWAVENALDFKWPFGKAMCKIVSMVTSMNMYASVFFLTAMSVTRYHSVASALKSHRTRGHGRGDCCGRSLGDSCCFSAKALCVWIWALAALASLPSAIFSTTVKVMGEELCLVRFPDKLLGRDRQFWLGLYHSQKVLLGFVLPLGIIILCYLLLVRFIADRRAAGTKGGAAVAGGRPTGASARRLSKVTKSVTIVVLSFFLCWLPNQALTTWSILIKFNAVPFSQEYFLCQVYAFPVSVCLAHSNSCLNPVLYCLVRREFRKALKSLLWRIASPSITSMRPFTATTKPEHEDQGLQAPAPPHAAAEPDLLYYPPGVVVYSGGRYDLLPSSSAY

Relaxin-3 receptor 1 [5] = target: T2, Relaxin-3 receptor 1; test: Agonist activity at human RXFP3 receptor expressed in CHOK1 cells cotransfected with beta-galactosidase assessed as inhibition of forskolin-stimulated cAMP by beta-galactosidase reporter gene assay; type: functional, cell-based
Relaxin-3 receptor 2 [6] = target: T3, Relaxin-3 receptor 2 (Homo sapiens, UniProt Q8TDU9); test: Agonist activity at human RXFP4 receptor expressed in CHOK1 cells cotransfected with beta-galactosidase assessed as inhibition of forskolin-stimulated cAMP by beta-galactosidase reporter gene assay; type: functional, cell-based
T3 sequence (Q8TDU9 whole entry): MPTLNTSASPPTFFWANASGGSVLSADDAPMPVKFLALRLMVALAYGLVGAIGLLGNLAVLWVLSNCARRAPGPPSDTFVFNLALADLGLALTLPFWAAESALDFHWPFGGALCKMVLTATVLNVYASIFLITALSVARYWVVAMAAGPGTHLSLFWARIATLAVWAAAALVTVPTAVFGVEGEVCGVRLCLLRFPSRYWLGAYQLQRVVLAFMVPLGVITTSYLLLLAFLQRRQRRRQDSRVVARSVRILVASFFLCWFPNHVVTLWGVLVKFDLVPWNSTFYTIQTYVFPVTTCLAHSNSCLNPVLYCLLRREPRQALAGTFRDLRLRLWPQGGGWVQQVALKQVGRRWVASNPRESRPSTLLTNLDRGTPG

Relaxin-3 receptor 2 [7] = target: T3, Relaxin-3 receptor 2; test: Displacement of Eu-INSL5 from human RXFP4 receptor expressed in CHOK1 cells by time-resolved fluorescent whole cell binding assay; type: cell-based
Rattus norvegicus [8] = test: Induction of water intake in satiated Sprague-Dawley rat at 1 nmol, icv during early light phase measured after 1 hr post dose; type: functional, organism-based
Relaxin-3 receptor 1 [9] = target: T2, Relaxin-3 receptor 1; test: Displacement of Eu-H3/15 from human RXFP3 receptor expressed in CHOK1 cells by time-resolved fluorescent whole cell binding assay; type: cell-based
[10] = Toxicity in satiated Sprague-Dawley rat assessed as behavioral changes at 1 nmol, icv during early light phase measured after 1 hr post dose under home cage condition; conditions: in vivo, icv_or_intrathecal
Relaxin receptor 1 = target: T4, Relaxin receptor 1 (Homo sapiens, UniProt Q9HBX9); test: as §2; type: functional, cell-based; in short: as §1
T4 sequence (Q9HBX9 whole entry): T1 sequence (whole entry)

Row | Activity [2] | pEC50 [3] | EC50 (Relaxin-3 receptor 1 [4]) [nM] | EC50 (Relaxin-3 receptor 1 [5]) [nM] | EC50 (Relaxin-3 receptor 2 [6]) [nM] | Ki (Relaxin-3 receptor 2 [7]) [nM] | Ki (Relaxin-3 receptor 1 [9]) [nM] | EC50 (Relaxin receptor 1) [nM] | SMILES | Activity (Rattus norvegicus [1]) | Activity (Rattus norvegicus [8]) | Activity [10]
1 | inactive | inactive | 0.12 | 3.31 | 112 | 316 | 275 |  | CC[C@H](C)[C@@H]1NC(=O)[C@H](Cc2ccccc2)NC(=O)[C@@](C)(NC(=O)[C@H](CCCNC(=N)N)NC(=O)CNC(=O)[C@H](CO)NC(C)=O)CCC/C=C/CCC[C@@](C)(C(=O)N[C@H](C(=O)N[C@H](C(=O)N[C@@H](Cc2ccccc2)C(=O)N[C@H](C(=O)N[C@@H](CO)C(=O)NCC(=O)NCC(=O)N[C@@H](CO)C(=O)N[C@@H](CCCNC(=N)N)C(=O)N[C@@H](Cc2c[nH]c3ccccc23)C(=O)O)[C@@H](C)O)[C@@H](C)CC)C(C)C)NC(=O)[C@H](CCCNC(=N)N)NC1=O (Ac-SGR[S5]FIR[S5]VIFTSGGSRW-OH; staple (E) 4-8) | Active | inactive | Non-Toxic
2 | inactive |  |  | 4570 | 5890 | > 10000 |  | > 10000 | CC[C@H](C)[C@H](NC(=O)[C@H](Cc1ccccc1)NC(=O)[C@H](CCC(=O)O)NC(=O)[C@H](CCCNC(=N)N)NC(=O)CNC(=O)[C@H](CO)NC(C)=O)C(=O)N[C@@H](CCCNC(=N)N)C(=O)N[C@@H](CCCCN)C(=O)N[C@H](C(=O)N[C@H](C(=O)N[C@@H](Cc1ccccc1)C(=O)N[C@H](C(=O)N[C@@H](CO)C(=O)NCC(=O)NCC(=O)N[C@@H](CO)C(=O)N[C@@H](CCCNC(=N)N)C(=O)N[C@@H](Cc1c[nH]c2ccccc12)C(=O)O)[C@@H](C)O)[C@@H](C)CC)C(C)C (Ac-SGREFIRKVIFTSGGSRW-OH) |  |  | 
3 | inactive |  |  | 8710 | 2690 | > 10000 |  | > 10000 | CC[C@H](C)[C@H](NC(=O)[C@H](Cc1ccccc1)NC(=O)[C@H](CCC(=O)O)NC(=O)[C@H](CCCNC(=N)N)NC(=O)CNC(=O)[C@H](CO)NC(C)=O)C(=O)N[C@@H](CCCNC(=N)N)C(=O)N[C@@H](C)C(=O)N[C@H](C(=O)N[C@H](C(=O)N[C@@H](Cc1ccccc1)C(=O)N[C@H](C(=O)N[C@@H](CO)C(=O)NCC(=O)NCC(=O)N[C@@H](CO)C(=O)N[C@@H](CCCNC(=N)N)C(=O)N[C@@H](Cc1c[nH]c2ccccc12)C(=O)O)[C@@H](C)O)[C@@H](C)CC)C(C)C (Ac-SGREFIRAVIFTSGGSRW-OH) |  |  | 
4 | inactive |  |  | 5.25 | 120 | 123 | 107 | > 10000 | CC[C@H](C)[C@@H]1NC(=O)[C@H](Cc2ccccc2)NC(=O)[C@@](C)(NC(=O)[C@H](CCCNC(=N)N)NC(=O)CNC(=O)[C@H](CO)NC(=O)[C@H](CC(C)C)NC(=O)[C@H](CCCNC(=N)N)NC(C)=O)CCC/C=C/CCC[C@@](C)(C(=O)N[C@H](C(=O)N[C@H](C(=O)N[C@@H](Cc2ccccc2)C(=O)N[C@H](C(=O)N[C@@H](CO)C(=O)NCC(=O)NCC(=O)N[C@@H](CO)C(=O)N[C@@H](CCCNC(=N)N)C(=O)N[C@@H](Cc2c[nH]c3ccccc23)C(=O)O)[C@@H](C)O)[C@@H](C)CC)C(C)C)NC(=O)[C@H](CCCNC(=N)N)NC1=O (Ac-RLSGR[S5]FIR[S5]VIFTSGGSRW-OH; staple (E) 6-10) |  |  | 
